Reference: ChEMBL document CHEMBL4396876, “Antisulfatase, Osteogenic, and Anticancer Activities of Steroid Sulfatase Inhibitor EO-33 in Mice” (J Med Chem, 2019)

What was measured:
[1] = Plasma concentration in Balb/c mouse at 2 mg/kg, sc administered as single dose using MC/EtOH formulation measured at 1 hr by LC-MS/MS analysis; type: ADME, organism-based
How it was run: (§1)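 Female Balb/c mice, fasted 8 h with free water, given a single dose in 0.1 mL vehicle: EO-33 dissolved in EtOH, then aqueous 0.4% methylcellulose added to a final 8% EtOH. Sacrificed under isoflurane at 1, 3, 7, 12 and 24 h (2–3 mice/group). Cardiac blood collected into K-EDTA and plasma stored at −80 °C. LC-MS/MS on 100 µL plasma. AUC0-24h taken from the five time points.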

[2] = Plasma concentration in Balb/c mouse at 10 mg/kg, sc administered as single dose using MC/EtOH formulation measured at 1 hr by LC-MS/MS analysis; type: ADME, organism-based; how it was run: as §1
[3] = Plasma concentration in Balb/c mouse at 30 mg/kg, sc administered as single dose using MC/EtOH formulation measured at 1 hr by LC-MS/MS analysis; type: ADME, organism-based; how it was run: as §1
[4] = Plasma concentration in Balb/c mouse at 2 mg/kg, sc administered as single dose using MC/EtOH formulation measured after 3 hrs by LC-MS/MS analysis; type: ADME, organism-based; how it was run: as §1
[5] = Plasma concentration in Balb/c mouse at 2 mg/kg, sc administered as single dose using MC/EtOH formulation measured after 7 hrs by LC-MS/MS analysis; type: ADME, organism-based; how it was run: as §1
[6] = Plasma concentration in Balb/c mouse at 10 mg/kg, sc administered as single dose using MC/EtOH formulation measured after 7 hrs by LC-MS/MS analysis; type: ADME, organism-based; how it was run: as §1
[7] = Plasma concentration in Balb/c mouse at 30 mg/kg, po administered via gavage as single dose using MC/EtOH formulation measured after 7 hrs by LC-MS/MS analysis; type: ADME, organism-based; how it was run: as §1
[8] = Plasma concentration in Balb/c mouse at 2 mg/kg, sc administered as single dose using MC/EtOH formulation measured after 12 hrs by LC-MS/MS analysis; type: ADME, organism-based; how it was run: as §1
[9] = Plasma concentration in Balb/c mouse at 10 mg/kg, sc administered as single dose using MC/EtOH formulation measured after 24 hrs by LC-MS/MS analysis; type: ADME, organism-based; how it was run: as §1
[10] = AUC (0 to 24 hrs) in Balb/c mouse at 10 mg/kg, sc administered as single dose using MC/EtOH formulation by LC-MS/MS analysis; type: ADME, organism-based; parameters: dose 10 mg/kg, time < 24 hr, route subcutaneous; settings: in vivo; how it was run: as §1
[11] = AUC (0 to 24 hrs) in Balb/c mouse at 30 mg/kg, sc administered as single dose using MC/EtOH formulation by LC-MS/MS analysis; type: ADME, organism-based; parameters: dose 30 mg/kg, time < 24 hr, route subcutaneous; settings: in vivo; how it was run: as §1
[12] = AUC (0 to 24 hrs) in Balb/c mouse at 30 mg/kg, po administered via gavage as single dose using MC/EtOH formulation by LC-MS/MS analysis; type: ADME, organism-based; parameters: time < 24 hr, dose 30 mg/kg, route oral; settings: in vivo; how it was run: as §1
[13] = tested on: Mus musculus; experiment: Estrogenic activity in ovariectomized Balb/c mouse assessed as stimulation of uterine weight at 30 mg/kg, sc administered once daily from day 2 to 10 using MC/EtOH formulation measured on day 11; type: organism-based; settings: in vivo
How it was run: (§2)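 Female Balb/c mice (15–20 g) ovariectomized under isoflurane, 5/group. Inhibitor given SC in 0.1 mL MC:EtOH (92:8) on days 2–10. E1S (2 µg/mouse, BID) or E1 (0.06 µg/mouse, ID) given SC on days 5–10. Vehicle controls included. Uterus dissected and weighed on day 11. Means ± SEM.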

[14] = tested on: Mus musculus; experiment: In vivo inhibition of STS in sc-dosed ovariectomized Balb/c mouse assessed as reduction in E1S-stimulated uterus weight administered twice daily starting from day 2 to day 10 using MC/EtOH formulation and E1S addition on day 5 to 10 measured on day 11; type: functional, organism-based; how it was run: as §2
[15] = tested on: Mus musculus; experiment: Ex vivo inhibition of STS in ovariectomized Balb/c mouse liver homogenates assessed as reduction in transformation of [3H]-E1S into [3H]-E1 at 30 mg/kg, sc administered twice daily starting from day 2 to day 10 using MC/EtOH formulation and E1S addition on day 5 to 10 measured on day 11 by liquid scintillation counting method relative to control; type: functional
How it was run: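 Livers collected on day 11 from the OVX Balb/c uterotrophic protocol and homogenized in cold pH 7.4 phosphate buffer with protease inhibitors. 2000 g supernatant, 100 or 500 µg protein, incubated with [3H]-E1S/E1S (final 1 µM) in PBS for 2 h at 37 °C. Xylene extraction, then scintillation counting of both phases. Result given as % E1 formed. Triplicate.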

[16] = tested on: Mus musculus; experiment: Osteogenic activity in ovariectomized-induced C57BL/6 mouse model of osteoporosis assessed as recovery of tibia weight at 30 mg/kg, sc administered 6 days per week for 70 days using MC/EtOH formulation relative to control; type: functional
How it was run: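 Female C57BL/6 mice (63–70 days) ovariectomized under isoflurane; sham controls kept. 8/group, dosed SC in 0.1 mL MC:EtOH (92:8) for 70 days. Tibias excised and weighed (mg/g body weight). Calcium measured by ICP-MS after calcination at 600 °C for 6 h and HNO3 microwave digestion; expressed as mg/g tibia.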

[17] = tested on: Mus musculus; experiment: Estrogenic activity in ovariectomized-induced C57BL/6 mouse model of osteoporosis assessed as stimulation of uterus weight at 30 mg/kg, sc administered 6 days per week for 70 days using MC/EtOH formulation measured post last dose by necropsy analysis; type: ADME, organism-based; settings: in vivo
[18] = Toxicity in ovariectomized-induced C57BL/6 mouse model of osteoporosis assessed as effect on body weight at 30 mg/kg, sc administered 6 days per week for 70 days using MC/EtOH formulation measured post last dose; type: organism-based; settings: in vivo
How it was run: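 Female C57BL/6 mice, 63-70 days old, ovariectomized under isoflurane (sham-operated controls), randomized by weight into groups of 8. Treated SC in 0.1 mL MC:EtOH (92:8) over 70 days; sham and OVX controls received vehicle alone. Mice weighed at the end of the protocol before necropsy.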

[19] = Toxicity in nu/nu Br athymic mouse xenografted with human […]-stimulated MCF7 cells assessed as effect on liver at 30 mg/kg, sc administered 6 days per week for […] using MC/EtOH formulation measured 3 hrs post-last dose by necropsy analysis; type: organism-based; settings: in vivo
How it was run: (§3)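 MCF-7 cells (grown in DME-F12 with 5% FBS and 1 nM estradiol) inoculated SC at 4.1 x 10^6 cells in 30% Matrigel into both flanks of bilaterally ovariectomized nude mice, three days after surgery; E2S 50 µg/mouse SC three times weekly. Test agent SC 6 days/week in 0.1 mL MC:EtOH (92:8) for 28 days; vehicle-only controls. Mice weighed and killed 3 h after last dose; livers removed.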

[20] = Toxicity in nu/nu Br athymic mouse xenografted with human […]-stimulated MCF7 cells assessed as effect on kidneys at 30 mg/kg, sc administered 6 days per week […] using MC/EtOH formulation measured 3 hrs post-last dose by necropsy analysis; type: organism-based; settings: in vivo; how it was run: as §3
[21] = Toxicity in nu/nu Br athymic mouse xenografted with human […]-stimulated MCF7 cells assessed as effect on liver weight at 30 mg/kg, sc administered 6 days per week […] using MC/EtOH formulation measured 3 hrs post-last dose; type: organism-based; settings: in vivo; how it was run: as §3
[22] = Toxicity in nu/nu Br athymic mouse xenografted with human […] MCF7 cells assessed as effect on body weight at 30 mg/kg, sc administered 6 days per week for […] using MC/EtOH formulation measured 3 hrs post-last dose; type: organism-based; settings: in vivo; how it was run: as §3

With Cc1ccc(CN(Cc2ccc(C(=O)N3CCc4ccc(OS(N)(=O)=O)cc4C3)cc2)Cc2ccco2)s1 the concentration at 1 h [1] was 681 ng/mL, the concentration at 1 h [2] was 2600 ng/mL and the concentration at 1 h [3] was 2600 ng/mL. It also gave a concentration at 3 h [4] of 33 ng/mL, a concentration at 7 h [5] of 1 ng/mL and a concentration at 7 h [6] of 15 ng/mL. It also gave a concentration at 7 h [7] of 75 ng/mL, a concentration at 12 h [8] of 1 ng/mL and a concentration at 24 h [9] of 2 ng/mL. For the same compound, the AUC(0-t) at 24 h [10] was 5200 ng·h/mL, the AUC(0-t) at 24 h [11] was 13500 ng·h/mL and the AUC(0-t) at 24 h [12] was 878 ng·h/mL. The Activity [13] was “Non-Toxic”, the inhibition [14] was “Dose-dependent effect” and the inhibition in vivo at 30 mg/kg [15] was 81%. The Activity [16] was 100%, the Activity [17] was “Non-Toxic” and the Activity [18] was “Non-Toxic”. The Activity [19] was “Non-Toxic”, the Activity [20] was “Non-Toxic” and the Activity [21] was “Non-Toxic”. For the same compound, the Activity [22] was “Non-Toxic”.
